Source: publication PMC3000598 (Phytochemistry letters, 2008)

What was measured:
[1] = system: 5-LOX catalyzed LTB4 formation; test: In vitro assay for leukotriene; type: cell-based; details: Homo sapiens, Leukocyte, 10 min, read-out: IC50 5-LOX mediated LTB4 formation
Method in brief: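 Human venous-blood polymorphonuclear leukocytes isolated by sedimentation rate and lysis tolerance; viability checked by 0.4% trypan blue. Cells (4500 cells/mL) were incubated with the ethanol-dissolved test compound, CaCl2, A23187 and arachidonic acid for 10 min at 37 °C with shaking. The reaction was stopped with 10% HCO2H, and LTB4 was measured by competitive EIA.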

[2] = system: COX-1; details: cellular as well as cell-free assays; ref Albert et al. (2002); cited from earlier work
[3] = system: 5-LOX; details: cellular as well as cell-free assays; ref Albert et al. (2002); cited from earlier work

IC50 [1] [µM]	SMILES	COX-1 inhibition [2]	5-LOX inhibition [3]
5	CC(c1cc2ccccc2s1)N(O)C(N)=O (stereo not drawn) [Zileuton]	–	–
–	CC(C)=CCC[C@]1(C)[C@@H](CC=C(C)C)C[C@@]2(CC=C(C)C)C(=O)[C@]1(C(=O)C(C)C)C(=O)C(CC=C(C)C)=C2O [hyperforin]	dual COX-1/5-LOX inhibitor	dual COX-1/5-LOX inhibitor
